Four compounds from ChEMBL document CHEMBL1151448, “Comparative antianaerobic activities of doripenem determined by MIC and time-kill analysis” (2008) can be followed below.

Holding throughout (format): functional
Experiment [1] has as its system Finegoldia magna. The experiment in a line: Bactericidal activity against beta lactamase-positive Finegoldia magna isolated from intra-abdominal infection and pelvic inflammatory disease patients assessed as bacterial killing at MIC after 24 hrs by time kill analysis. In short, it runs like this: (§1)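 Anaerobic macrodilution time-kill. Inoculum from brucella blood plates, prepared and diluted in prereduced brucella broth inside the anaerobe chamber. Final 10^6 to 10^7 CFU/ml in prereduced brucella broth with 5% laked horse blood cells, 5 μg/ml hemin and 1 μg/ml vitamin K1. […] Shaken at 35°C for 48 h. Viable counts taken at 6, 12, 24 and 48 h. 99.9% kill taken as bactericidal.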

The next experiment concerns Clostridium perfringens. The experiment is described as follows: Bactericidal activity against Clostridium perfringens isolated from intra-abdominal infection and pelvic inflammatory disease patients assessed as bacterial killing at MIC after 48 hrs by time kill analysis. The essentials:
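Time-kill in prereduced brucella broth with 5% laked horse blood cells, hemin and vitamin K1. […] Viable counts taken at 6, 12, 24 and 48 h, plates incubated 48 h anaerobically. Kill scored as 90%, 99% or 99.9%; 99.9% defines bactericidal.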

Experiment [2] has as its system Bacteroides thetaiotaomicron. The experiment is described as follows: Bactericidal activity against beta lactamase-positive Bacteroides thetaiotaomicron isolated from intra-abdominal infection and pelvic inflammatory disease patients assessed as bacterial killing at MIC after 48 hrs by time kill analysis. The essentials: (§2)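 Macrodilution time-kill in prereduced brucella broth with 5% laked horse blood, hemin 5 μg/ml and vitamin K1 1 μg/ml, at final inoculum 10^6–10^7 CFU/ml. […] Viable counts were taken at 6, 12, 24 and 48 h on plates incubated 48 h anaerobically. 99.9% kill was taken as bactericidal.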

The subject of a further experiment is Fusobacterium nucleatum. The experiment is described as follows: Bactericidal activity against beta lactamase-positive Fusobacterium nucleatum isolated from intra-abdominal infection and pelvic inflammatory disease patients assessed as bacterial killing at MIC after 48 hrs by time kill analysis. The essentials:
as §1

Experiment [3] deals with Finegoldia magna. The experiment in a line: Bactericidal activity against beta lactamase-positive Finegoldia magna isolated from intra-abdominal infection and pelvic inflammatory disease patients assessed as bacterial killing at MIC after 48 hrs by time kill analysis. In short, it runs like this:
as §1

Another experiment relates to Prevotella intermedia. The experiment in a line: Bactericidal activity against beta lactamase-positive Prevotella intermedia isolated from intra-abdominal infection and pelvic inflammatory disease patients assessed as bacterial killing at MIC after 48 hrs by time kill analysis. In short, it runs like this: as §1
In the next experiment the test system is Bacteroides fragilis. The experiment is described as follows: Bactericidal activity against beta lactamase-positive Bacteroides fragilis isolated from intra-abdominal infection and pelvic inflammatory disease patients assessed as bacterial killing at MIC after 48 hrs by time kill analysis. The essentials:
as §2

The next experiment deals with Clostridioides difficile. The experiment in a line: Bactericidal activity against Clostridium difficile isolated from intra-abdominal infection and pelvic inflammatory disease patients assessed as bacterial killing at MIC after 48 hrs by time kill analysis. In short, it runs like this: as §2

On to `C[C@@H](O)[C@H]1C(=O)N2C(C(=O)O)=C(S[C@@H]3CN[C@H](C(=O)Nc4cccc(C(=O)O)c4)C3)[C@H](C)[C@H]12`, for which, in the experiment with Finegoldia magna [1], the Activity worked out at 90%.

Regarding `C[C@@H](O)[C@H]1C(=O)N2C(C(=O)O)=C(S[C@@H]3CN[C@H](CNS(N)(=O)=O)C3)[C@H](C)[C@H]12` [DORIPENEM], the Activity (in the experiment on Clostridium perfringens; in experiment [2]; in the experiment with Fusobacterium nucleatum; in the experiment on Finegoldia magna [3]; in the experiment with Prevotella intermedia; with Bacteroides fragilis) was 99% throughout. In addition, the figures for the Activity with Finegoldia magna [1] and in the experiment on Clostridioides difficile were 90% and 99%, respectively.

With `C[C@@H](O)[C@H]1C(=O)N2C(C(=O)O)=C(SCCNC=N)C[C@H]12` [IMIPENEM ANHYDROUS], the Activity (with Clostridium perfringens; in experiment [2]; in the experiment on Fusobacterium nucleatum; in the experiment on Finegoldia magna [3]; with Prevotella intermedia; in the experiment on Bacteroides fragilis) was 99% in each case. Besides, the Activity is listed as 90% in the experiment with Finegoldia magna [1] and 99% with Clostridioides difficile.

`C[C@@H](O)[C@H]1C(=O)N2C(C(=O)O)=C(S[C@@H]3CN[C@H](C(=O)N(C)C)C3)[C@H](C)[C@H]12` [MEROPENEM]: the Activity in the experiment with Finegoldia magna [1] is reported as 90%.
